The test system of assay [1] is Plasmodium falciparum. Briefly: Antiprotozoal activity against chloroquine and pyrimethamine-resistant Plasmodium falciparum K1 after 72 hrs by [3H]hypoxanthine uptake. It counts as functional, organism-based.
Assay [2] deals with L6. Nature of the assay: Cytotoxicity against rat L6 cells after 72 hrs by alamar blue assay. In kind it is cell-based. The note with it: L6, 72 h. Put shortly:
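Cultured L6 rat myoblasts exposed to compound; viability read by the same Alamar Blue procedure used for the STIB900 trypanosome assay; duplicate determinations.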
(Alamar Blue is a resazurin reagent that responds to reducing activity.)

The test system of assay [3] is Trypanosoma brucei rhodesiense. Nature of the assay: Antiprotozoal activity against Trypanosoma brucei rhodesiense STIB900 bloodstream form after 72 hrs by alamar blue assay. In kind it is functional, organism-based.
A short description of assay [4]: Binding affinity to poly(dA-dT)2 DNA assessed as change in thermal melting temperature administered at compound to DNA ratio of 0.3 by thermistor analysis. Put shortly: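 Thermal melting of poly(dA-dT)2 in CAC 10 buffer (cacodylic acid 10 mM, EDTA 1 mM, NaCl 100 mM, pH 7.0), 1 cm quartz cuvettes, temperature raised 0.5 C/min. DNA quantified by A260. Compound:DNA 0.3 mol/mol, compound-free DNA as control. ΔTm reproducible within 0.5 C.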

The subject of assay [5] is Trypanosoma brucei rhodesiense. Nature of the assay: Antitrypanosomal activity against Trypanosoma brucei rhodesiense STIB900 infected in mouse assessed as parasite-free survival at 20 mg/kg, ip administered on day 3 to 6 after infection measured on day 60. In kind it is functional, organism-based. The arrangement: dose 20 mg/kg. In a few lines: (§1)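 STIB900 acute mouse infection model with four infected mice per group. Parent compounds were given intraperitoneally and prodrugs orally, once daily for 4 days. Read-outs were the number of mice alive and parasite-free at day 60, and average days of survival.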

In assay [6] the test system is Trypanosoma brucei rhodesiense. Briefly: Antitrypanosomal activity against Trypanosoma brucei rhodesiense STIB900 infected in mouse assessed as average survival days at 20 mg/kg, ip administered on day 3 to 6 after infection. It counts as functional. As to conditions: route intraperitoneal.
The test system of assay [7] is Trypanosoma brucei rhodesiense. Briefly: Antitrypanosomal activity against Trypanosoma brucei rhodesiense STIB900 infected in mouse assessed as parasite-free survival at 25 mg/kg, po administered on day 3 to 6 after infection measured on day 60. Also noted: dose 25 mg/kg. In kind it is functional, organism-based. In a few lines:
as §1

In assay [8] the test system is Trypanosoma brucei rhodesiense. Briefly: Antitrypanosomal activity against Trypanosoma brucei rhodesiense STIB900 infected in mouse assessed as parasite-free survival at 25 mg/kg, ip administered on day 3 to 6 after infection measured on day 60. In kind it is functional, organism-based. The arrangement: dose 25 mg/kg.
The subject of assay [9] is Trypanosoma brucei rhodesiense. Nature of the assay: Antitrypanosomal activity against Trypanosoma brucei rhodesiense STIB900 infected in mouse assessed as average survival days at 25 mg/kg, ip administered on day 3 to 6 after infection. The note with it: route intraperitoneal. In kind it is functional.
The test system of assay [10] is Trypanosoma brucei rhodesiense. Nature of the assay: Antitrypanosomal activity against Trypanosoma brucei rhodesiense STIB900 infected in mouse assessed as average survival days at 25 mg/kg, po administered on day 3 to 6 after infection. It counts as functional.

Active and inactive are the calls of the source. The rule behind the calls is not given here.

As to `N=C(N)Nc1ccc(-c2ccc(-c3ccc(NC(=N)N)cn3)cc2)nc1`, the IC50 (usually the concentration at which inhibition is half-maximal) came to 151 nM in assay [1], 152 µM in [2] and 0.169 µM in assay [3]. Besides, the ΔTm – broadly, the shift of the melting midpoint relative to a reference – in [4] stood at 9.2 °C. In assay [5], the outcome was inactive. For the same molecule, the Activity in assay [6] came out at 8.5 days.
As for `CNC(=N)Nc1ccc(-c2ccc(-c3ccc(NC(=N)NC)cn3)cc2)nc1`, the values for the 50% inhibitory concentration (IC50) in assay [1], in assay [2] and in [3] were 54 nM, > 161 µM and 0.134 µM, respectively. Further, the ΔTm in assay [4] came to 10.2 °C. Moreover, the outcome in assay [5] was inactive. The Activity in [6] was >47 days.
Take `CCOC(=O)/N=C(\N)Nc1ccc(-c2ccc(-c3ccc(N/C(N)=N/C(=O)OCC)cn3)cc2)nc1`: the IC50 in assay [1] is 1.9 nM; in [2], > 181 µM; in [3] it was 61 µM. Moreover, the result in [7] was inactive.
For `CCOC(=O)/N=C(\NC)Nc1ccc(-c2ccc(-c3ccc(N/C(=N/C(=O)OCC)NC)cn3)cc2)nc1`, the IC50 in assay [1] is 2.6 nM; in [2] it was > 169 µM; in assay [3], 17.8 µM. For the same molecule, the outcome in assay [8] was inactive. Also, the Activity in assay [9] stood at 7.75 days.
As for `CCOC(=O)/N=C(/Nc1ccc(-c2ccc(-c3ccc(N/C(=N/C(=O)OCC)NC(C)C)cn3)cc2)nc1)NC(C)C`, the figures for the IC50 in assay [1], in [2] and in [3] were 2.9 nM, > 135 µM and 8.2 µM, respectively.
For the molecule `CNC(=N)Nc1ccc(-c2ccc(-c3ccc(NC(=N)NC)cc3)cc2)cc1`, the IC50 in assay [1] came to 7 nM; in [2], 65.1 µM; in [3], 0.018 µM. The ΔTm in assay [4] was 13 °C. In addition, in assay [5], the outcome was inactive. Moreover, the Activity in assay [6] was >56 days.
Take `CCOC(=O)/N=C(\NC)Nc1ccc(-c2ccc(-c3ccc(N/C(=N/C(=O)OCC)NC)cc3)cc2)cc1`: the IC50 in assay [1] is 8.9 nM; in assay [2] it was 5.7 µM; in [3], 7.5 µM. In addition, in [10], the Activity was 20.25 days. The outcome in assay [7] was inactive.
As for `CCOC(=O)/N=C(\N)Nc1ccc(-c2ccc(-c3ccc(N/C(N)=N/C(=O)OCC)cc3)cc2)cc1`, the IC50 was 1.7 nM in assay [1], > 181 µM in assay [2] and 142 µM in [3]. Further, the Activity in [10] came out at 20.25 days. Further, the outcome in [7] was inactive.
On to `N=C(N)c1ccc(-c2ccc(-c3ccc(C(=N)N)cc3)cc2)cc1`, for which it took 1 nM to reach half-maximal inhibition in [1] (IC50). In addition, the ΔTm in assay [4] was 18.2 °C. Further, the result in [5] was inactive. Moreover, in [6], the Activity worked out at 29 days.
For the molecule `N=C(N)Nc1ccc(-c2ccc(-c3ccc(NC(=N)N)cc3)cc2)cc1`, the half-maximal inhibitory concentration (IC50) in assay [1] is 27 nM; in assay [2], 25.4 µM; in [3], 0.018 µM. Besides, in assay [4], the ΔTm stood at 14.2 °C. Moreover, the outcome in assay [5] was inactive. Moreover, the Activity in [6] is >54.5 days.
`CC(C)NC(=N)Nc1ccc(-c2ccc(-c3ccc(NC(=N)NC(C)C)cn3)cc2)nc1`: the IC50 in assay [1] was found to be 393 nM; in assay [2], 89.7 µM; in [3], 11.9 µM. The ΔTm in [4] was found to be 8.1 °C.
The like results for `CC(C)NC(=N)Nc1ccc(-c2ccc(-c3ccc(NC(=N)NC(C)C)cc3)cc2)cc1` were, in that order, 14 nM, 21.9 µM, 0.53 µM and 9.3 °C.
For `CCOC(=O)/N=C(/Nc1ccc(-c2ccc(-c3ccc(N/C(=N/C(=O)OCC)NC(C)C)cc3)cc2)cc1)NC(C)C`, the results for the IC50 in assay [1], in assay [2] and in assay [3] were 4.5 nM, 5.3 µM and 14.2 µM, respectively.

For the origin of these results see ChEMBL document CHEMBL1154490, “Novel linear triaryl guanidines, N-substituted guanidines and potential prodrugs as antiprotozoal agents” (Eur J Med Chem, 2008).
